IMP-1 inh: inhibitors of Pseudomonas aeruginosa IMP-1 metallo-beta-lactamase | purified IMP-1, nitrocefin hydrolysis, epi-absorbance fluorescence | inhibition, % at 5.6 µM | 290,000 compounds, 0.45% hits;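 active means inhibition above the mean plus 3 SD of all compounds in the same screening run, cut at about 4.5% in these data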
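System: purified recombinant IMP-1 beta-lactamase. Medium: Zinc- and detergent-supplemented HEPES buffer, pH 7.1. Compound: one 5.6 µM dose […]. Schedule: 15 min preincubation plus 25 min reaction at 25 °C. Technique: Epi-absorbance fluorescence, 480 nm excitation, 530 nm emission.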
MEKK2mut PB1 HTS: signal of MEK5 binding to mutant human MEKK2 PB1 domain; percent response, % at 10 µM; AID 1530; bead flow cytometry, Alexa488-MEK5 binding to MEKK2 mutant; 290,000 compounds, 0.35% hits; in the data active means percent response above about 24%, passing the limit was not always enough
VIM-2 inhibitor: blocks Pseudomonas aeruginosa VIM-2 metallo-beta-lactamase | inhibition, % at 5.6 µM | purified VIM-2, nitrocefin hydrolysis, epi-absorbance fluorescence | AID 1527 | 290,000 compounds, 0.89% hits;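 active means inhibition above the mean of all tested compounds plus 3 SD, cutoff set per screening run, cut at about 7.5% in these data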;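 further: red hydrolysis product quenches plate fluorescence so inhibitors raise well fluorescence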
MEKK2 WT-MEK5: raises or lowers MEK5 binding to wildtype human MEKK2 PB1 domain; AID 1531; binding response (% of control), % at 10 µM; Q9Y2U5; 290,000 compounds, 1.1% hits; bead flow cytometry, Alexa488-MEK5 binding to MEKK2 WT; actives lie on both sides; in the data active means binding response below about 67% or above about 130%
MEKK3 PB1 HTS: raises or lowers MEK5 binding to the human MEKK3 PB1 domain | Q99759 | binding response (% of control), % at 10 µM | bead-based flow cytometry, Alexa488-MEK5 binding to MEKK3; actives lie on both sides; 0 = blocked by unlabeled MEK5, 100 = vehicle | 290,000 compounds, 1.4% hits;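 active means binding response more than 3 SD above or below the average of its plate-row segment, actives on both sides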;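 further: Alexa488 bead fluorescence after subtracting the streptavidin-only scavenger bead signal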
Target sequence (Q99759 whole entry, looked up, the tested form may be a part): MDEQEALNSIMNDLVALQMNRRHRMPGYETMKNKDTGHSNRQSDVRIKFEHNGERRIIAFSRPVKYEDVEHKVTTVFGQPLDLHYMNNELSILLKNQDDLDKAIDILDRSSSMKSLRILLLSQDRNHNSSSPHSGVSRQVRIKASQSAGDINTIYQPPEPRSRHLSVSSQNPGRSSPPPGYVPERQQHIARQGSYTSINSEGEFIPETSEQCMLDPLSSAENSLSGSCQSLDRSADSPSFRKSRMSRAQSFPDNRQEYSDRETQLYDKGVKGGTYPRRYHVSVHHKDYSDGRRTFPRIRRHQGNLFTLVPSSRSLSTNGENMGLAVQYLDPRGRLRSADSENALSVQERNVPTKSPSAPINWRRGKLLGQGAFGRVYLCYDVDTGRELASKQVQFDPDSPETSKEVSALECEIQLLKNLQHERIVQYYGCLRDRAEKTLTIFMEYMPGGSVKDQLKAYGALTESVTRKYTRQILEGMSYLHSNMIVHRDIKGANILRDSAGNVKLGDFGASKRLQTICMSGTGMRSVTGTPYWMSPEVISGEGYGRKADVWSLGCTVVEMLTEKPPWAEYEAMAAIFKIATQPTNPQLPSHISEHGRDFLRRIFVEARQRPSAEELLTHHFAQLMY
MEKK2wt confirm: raises or lowers MEK5 binding to wildtype human MEKK2, retest. shares compounds with MEKK3 PB1 HTS. binding response (% of control), % at 10 µM. 5,900 compounds, 2.4% hits. bead flow cytometry, Alexa488-MEK5 binding to MEKK2 WT; actives lie on both sides; in the data active means binding response below about 16% or above about 210%; inactive means in between
MEKK2mut-MEK5: signal of MEK5 binding to mutant human MEKK2, retest; shares compounds with MEKK3 PB1 HTS; bead flow cytometry, Alexa488-MEK5 binding to MEKK2 mutant; percent response, % at 10 µM; 5,900 compounds, 2% hits; in the data active means percent response mostly above about 71%, no sharp cut-off; inactive means mostly below about 38%;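 further: higher means compound restores mutant binding toward wildtype level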
MEKK3-MEK5 inh: MEKK3-MEK5 PB1 inhibition, single concentration confirmation; bead flow cytometry, Alexa488-MEK5 binding to MEKK3; hits give low values; AID 1894; shares compounds with MEKK3 PB1 HTS; binding response (% of control), % at 10 µM; 5,900 compounds, 1.8% hits;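 active means binding response below 72% of control, or above a set upper limit, though filed actives all read lower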
Large screens that a line does not name were inactive (follow-up assays come after a bar, where shown); [ ] = dose if it differs, or a comment. This is a sample that favours compounds with a hit; in the whole collection about 3.4% have one here.

CC1CCCCC1NC(=O)CO/N=C/c1ccccc1OC(F)F (configuration not stated)	MEKK3 PB1 HTS 71[inhibitor] | MEKK2wt confirm inactive | MEKK2mut-MEK5 inactive | MEKK3-MEK5 inh inactive
CCN1CCN(C(=O)C(=O)c2cn(CC(=O)N3CCCC3)c3ccccc23)CC1	none
Cc1nc(SCC(O)CO)c([N+](=O)[O-])[nH]1 (configuration not stated)	MEKK2 WT-MEK5 138.0 | MEKK2wt confirm inactive | MEKK2mut-MEK5 inactive | MEKK3-MEK5 inh inactive
CC1(C)Cc2ccccc2/C(=C/C(=O)N2CCCCCC2)N1	MEKK3 PB1 HTS 79[inhibitor] | MEKK2wt confirm inactive | MEKK2mut-MEK5 inactive | MEKK3-MEK5 inh inactive
CCOc1ccc(NC(=O)c2cc3cc4ccc(C)cc4nc3o2)cc1	none
Cc1cc(C)c2sc(N(CCCN(C)C)C(=O)c3ccc(Br)s3)nc2c1	MEKK2 WT-MEK5 189.0 | MEKK2wt confirm inactive | MEKK2mut-MEK5 inactive | MEKK3-MEK5 inh inactive
COc1ccc(CN2CCC(N(CCc3ccccc3)Cc3ccccc3)CC2)c(OC)c1	MEKK2mut PB1 HTS 52, MEKK2 WT-MEK5 161 | MEKK2wt confirm inactive | MEKK2mut-MEK5 inactive | MEKK3-MEK5 inh inactive
O=C(COC(=O)CCN1C(=O)/C(=C\C=C\c2ccccc2)SC1=S)Nc1cc(F)ccc1F	IMP-1 inh 7.9, MEKK2 WT-MEK5 58.0[inhibitor] | MEKK2wt confirm inactive | MEKK2mut-MEK5 inactive | MEKK3-MEK5 inh inactive
Cc1ccnc(NS(=O)(=O)c2ccc(NC(=O)c3cncc(Br)c3)cc2)n1	none
O=C(C1CCN(c2ncnc3c2nc2n3CCCCC2)CC1)N1CCN(c2cccc(Cl)c2)CC1	none
CNC(=O)CSc1nnc(C(C)C)n1C	MEKK3 PB1 HTS 136 | MEKK2wt confirm inactive | MEKK2mut-MEK5 inactive | MEKK3-MEK5 inh inactive
Cc1cnc2cc(Cl)c(Cl)cc2n1	none
CC(C)(C)c1nnc(N/N=C/c2cc(Br)ccc2O)n(N)c1=O	MEKK3 PB1 HTS 142.0 | MEKK2wt confirm inactive | MEKK2mut-MEK5 inactive | MEKK3-MEK5 inh inactive
CN(C)CC(O)COC(c1ccc(Cl)cc1)c1ccc(Cl)cc1 (configuration not stated)	none
CN(C)c1ccc(NC(=O)N2CCOCC2)cc1	none
O=C(N/N=C/c1ccccc1OC(F)F)NC1CCCCC1	none
CO/N=C/c1ccc(N2CCOCC2)c([N+](=O)[O-])c1	none
Cc1c(NC(=O)CSc2nnnn2-c2ccc(O)cc2)c(=O)n(-c2ccccc2)n1C	none
O=C(/C=C/c1ccccc1)Nc1cc(S(=O)(=O)N2CCOCC2)ccc1N1CCCC1	MEKK3 PB1 HTS 142.0 | MEKK2wt confirm inactive | MEKK2mut-MEK5 inactive | MEKK3-MEK5 inh inactive
CC(=O)Nc1cccc(C(=O)N2CCN(Cc3ccccc3)CC2)c1	MEKK2 WT-MEK5 -1.0[inhibitor], MEKK3 PB1 HTS -1.0[inhibitor] | MEKK2wt confirm inactive | MEKK2mut-MEK5 inactive | MEKK3-MEK5 inh inactive
CC(=O)Nc1ccc(Sc2ncnc3scc(-c4ccccc4)c23)cc1	MEKK3 PB1 HTS 128.0 | MEKK2wt confirm inactive | MEKK2mut-MEK5 inactive | MEKK3-MEK5 inh inactive
CC(=O)CSc1nnc2c3ccccc3nc(C(C)(C)C)n12	MEKK2 WT-MEK5 63[inhibitor], MEKK3 PB1 HTS 73[inhibitor] | MEKK2wt confirm inactive | MEKK2mut-MEK5 inactive | MEKK3-MEK5 inh inactive
CCCCNCc1cc(Br)c(OCC(=O)NCc2ccccc2)c(OC)c1	none
CN(C)S(=O)(=O)c1cccc(NC(=O)c2ccc(COc3ccccc3)cc2)c1	none
COc1ccc(P(=O)(COc2ccc([N+](=O)[O-])cc2)c2ccc(OC)cc2)cc1	MEKK3 PB1 HTS 66[inhibitor] | MEKK2wt confirm inactive | MEKK2mut-MEK5 inactive | MEKK3-MEK5 inh inactive
NCCSc1c(-c2ccccc2)[nH]c2ccccc12	MEKK2mut PB1 HTS 25.0, MEKK2 WT-MEK5 146.0 | MEKK2wt confirm inactive | MEKK2mut-MEK5 inactive | MEKK3-MEK5 inh inactive
O=S(=O)(c1ccccc1)N1N=C(c2ccccc2)CC1c1ccco1 (configuration not stated)	none
Clc1cccc(Cl)c1COc1ccccn1	none
CCOC(=O)CCSc1nc(C)c2cc(C)c(C)cc2n1	none
CCCC1/C(=N/O)CC(c2ccccc2)NC1c1ccccc1 (configuration not stated)	MEKK2 WT-MEK5 7.0[inhibitor], MEKK3 PB1 HTS 4.0[inhibitor] | MEKK2wt confirm inactive | MEKK2mut-MEK5 inactive | MEKK3-MEK5 inh inactive
CCOC(=O)N1CCC(NC(=O)c2cc(C(=O)Nc3cccc(C(F)(F)F)c3)ccc2CO)CC1	MEKK3 PB1 HTS 131.0 | MEKK2wt confirm inactive | MEKK2mut-MEK5 inactive | MEKK3-MEK5 inh inactive
CCC(=O)N1CCc2cc(Br)cc(S(=O)(=O)CCC(=O)N(CC)CC)c21	none
CCOc1ccc2c(c1)c1nnc(SCC(=O)N3CCCCC3C)nc1n2C (configuration not stated)	none
C=CCn1c(SCC(=O)c2c(N)n(C)c(=O)n(C)c2=O)nnc1-c1ccccc1F	MEKK2mut PB1 HTS 108 | MEKK2wt confirm inactive | MEKK2mut-MEK5 inactive | MEKK3-MEK5 inh inactive
OCCCCCNc1ncnc2ccccc12	MEKK3 PB1 HTS 128 | MEKK2wt confirm inactive | MEKK2mut-MEK5 inactive | MEKK3-MEK5 inh inactive
Clc1ccccc1CNCC1CCCO1 (configuration not stated)	MEKK2mut PB1 HTS 27 | MEKK2wt confirm inactive | MEKK2mut-MEK5 inactive | MEKK3-MEK5 inh inactive
COc1ccc(OCC(=O)N/N=C/c2ccsc2)cc1	MEKK3 PB1 HTS 140.0 | MEKK2wt confirm inactive | MEKK2mut-MEK5 inactive | MEKK3-MEK5 inh inactive
CSCC[C@H](NC(=O)c1cc([N+](=O)[O-])ccc1Cl)c1nc2ccccc2[nH]1	MEKK3 PB1 HTS 143.0 | MEKK2wt confirm inactive | MEKK2mut-MEK5 inactive | MEKK3-MEK5 inh inactive
NC(=O)C1=C[C@@H](c2coc3ccccc3c2=O)C[C@@H](OCCCCO)O1	none
CCC(=O)N1CCN(c2ccc(NC(=O)c3ccc4c(c3)OCCO4)cc2)CC1	none

High-throughput results: PubChem, several laboratories
